Test results reported in article PMC11231753 (Biofilm, 2024).
Values after ≈ are worked out from the molar mass of the structure shown.

Tests used:
C. violaceum 6267 = test: MIC by broth microdilution against C. violaceum 6267; assay type: cell-based, Chromobacterium violaceum
Procedure, shortened: (§1)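 Strains maintained in LB (1 % peptone, 0.5 % yeast extract, 0.5 % NaCl). Broth microdilution in 96-well plates: 10⁶ CFU/mL exposed to serial two-fold dilutions of the test extract, overnight at 37 °C. MIC taken as the lowest concentration inhibiting growth. Amoxicillin-clavulanate and imipenem served as positive controls. Run in triplicate.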

[1] = test system: violacein production by C. violaceum 6267; test: Quantitative anti-QS assay: inhibition of violacein production in 96 well plates; assay type: cell-based, Chromobacterium violaceum
[2] = test system: P. aeruginosa PAO1 biofilm formation; test: Inhibition of biofilm formation; assay type: cell-based, Pseudomonas aeruginosa; conditions: comparison of Fig. 5A, concentration not given
Procedure, shortened: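 Biofilm grown in LB broth with 10⁵ CFU/mL PAO1 and serial dilutions of the test extract (7.81–500 μg/mL) at 37 °C overnight. Amoxicillin-clavulanate (3.9–250 μg/mL) and imipenem (0.015–0.97 μg/mL) served as reference antibiotics. Biomass was stained with crystal violet and read at 600 nm to give percent inhibition. Biofilm cells were also viewed by inverted microscope. Run in triplicate; mean ± standard deviation.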

P. aeruginosa PAO1 = test: MIC by broth microdilution against P. aeruginosa PAO1; assay type: cell-based, Pseudomonas aeruginosa
Procedure, shortened: as §1

P. aeruginosa = conditions: cited from earlier work
[3] = test system: Klebsiella pneumoniae, Proteus mirabilis, Pseudomonas aeruginosa, and Shigella flexineri; conditions: cited from earlier work

O=C/C=C/c1ccccc1 [Cinnamaldehyde]
MIC (C. violaceum 6267; Chromobacterium violaceum, 6267, read-out: MIC C. violaceum): 31.2 µg/mL (≈ 236 µM) | MIC C. violaceum (C. violaceum 6267; broth microdilution): 31.25 µg/mL (≈ 236 µM) | Anti-QS activity (concentration inhibiting violacein production) ([1]; C. violaceum 6267): 7.81 µg/mL | percentage of inhibition (violacein production) ([1]; at the anti-QS concentration printed beside the value): 87.8 ± 2.32% | Inhibition of violacein production ([1]; ½ MIC (n-BuOH fraction 125 μg/mL; ethanolic extract 250 μg/mL)): 93.4%

C[C@@H](O)[C@H]1C(=O)N2C(C(=O)O)=C(SCCN=CN)C[C@H]12 [Imipenem, imipenem]
Antibiofilm effect, percentage of inhibition [2]: 47.24% | MIC (P. aeruginosa PAO1; Pseudomonas aeruginosa, PAO1, read-out: MIC P. aeruginosa PAO1): 31.2 µg/mL (≈ 104 µM) | MIC P. aeruginosa PAO1 (P. aeruginosa PAO1; broth microdilution, overnight 37 °C): 31.25 µg/mL (≈ 104 µM)

O=c1c(O)c(-c2cc(O)c(O)c(O)c2)oc2cc(O)cc(O)c12 [myricetin]
MIC against P. aeruginosa ATCC 27853 (P. aeruginosa): 256 µg/mL (≈ 804 µM) | Concentration inhibiting bacterial growth of various Gram-negative bacteria [3]: 30 µg/mL
